Experimental data from different studies.
Protocols differ between the studies behind these lines.
CDK4 with cyclin D3: Cyclin-dependent kinase 4, with cyclin D3 (CDK4, Homo sapiens, UniProt P11802)
CDK4 with cyclin D1: Cyclin-dependent kinase 4, with cyclin D1 (CDK4, Homo sapiens, UniProt P11802)
CDK4: Cyclin-dependent kinase 4 (CDK4, Homo sapiens, UniProt P11802)

With COc1ncc2cc3ccccc3nc2c1C#N the remaining binding was 100% (CDK4 with cyclin D3; cell-free assay, competition with immobilised ligand; 5 µM).
O=C(NCCCN1CCOCC1)c1ccc(Nc2ncc(Cl)c(-c3ccc(Cl)s3)n2)cc1 has a remaining binding of 8.4% (CDK4 with cyclin D3; binding, competition with immobilised ligand; 1 µM).
O=S(=O)(NC1CCC(c2cc(F)ccc2F)(S(=O)(=O)c2ccc(Cl)cc2)CC1)C(F)(F)F (stereo not drawn) gave a remaining binding of 91% (CDK4 with cyclin D3; cell-free assay, competition with immobilised ligand; 1 µM).
For Nc1ncc2c(n1)-c1c([nH]c3ccc(C#CC4CC4)cc13)CCCC2, the remaining binding was 93% (CDK4 with cyclin D1; binding, competition with immobilised ligand; 1 µM).
For O=C(NCC1CCOCC1)c1n[nH]cc1NC(=O)c1c(F)cccc1F, the remaining binding was 20% (CDK4 with cyclin D3; binding, competition with immobilised ligand; 1 µM).
The remaining binding of CC(C)CC(=O)N1CCc2nc(-c3ccc(Br)cc3)nc(N(C)Cc3ccccc3)c2C1 is reported as 100% (CDK4 with cyclin D3; cell-free assay, competition with immobilised ligand; 0.1 µM).
C=CC(=O)N1CCC(C(=O)NCC(=O)N2CCN(c3nc(-c4cnc(N)nc4C(F)F)nc(N4CCOCC4)n3)CC2)CC1 gave a remaining binding of 83% (CDK4 with cyclin D1; binding, competition with immobilised ligand; 1 µM).
The remaining binding of COc1cnc(Nc2cccc(S(N)(=O)=O)c2)nc1N1CCN(c2ccccc2)CC1 is reported as 76% (CDK4; binding, competition with immobilised ligand; 1 µM).
C[C@@H](c1ccc(-n2cnc3c(N)ncnc32)cc1)N1CCc2nn(C)c(Cc3ccccc3)c2C1=O has a remaining binding of 85% (CDK4; binding, competition with immobilised ligand; 0.1 µM).
For O=C(c1ccc(Nc2ncc(Cl)c(-c3ccc(Cl)s3)n2)cc1)N1CCC(N2CCCC2)CC1, the remaining binding was 0.1% (CDK4 with cyclin D1; binding, competition with immobilised ligand; 1 µM).
For CNC(=O)c1ccc(Nc2ncc(C(F)(F)F)c(NCc3nccnc3N(C)S(C)(=O)=O)n2)cc1, the remaining binding was 100% (CDK4; cell-free assay, competition with immobilised ligand; 0.1 µM).
Cc1cnc(Nc2ccc(C(=O)N3CCC(N4CCCC4)CC3)cc2)nc1-c1cc2ccccc2s1 has a remaining binding of 1.7% (CDK4 with cyclin D1; binding, competition with immobilised ligand; 1 µM).
N#CC1(c2ccccn2)CCN(Cc2cc(C(=O)N3CCCC3)c(=O)n3ccccc23)CC1 has a remaining binding of 100% (CDK4 with cyclin D1; cell-free assay, competition with immobilised ligand; 1 µM).
With Cc1cnn2ncc(-c3ccnc(N(C)C)n3)c2c1 the remaining binding was 84% (CDK4 with cyclin D1; binding; 1 µM).
O=C1CCc2cc(Nc3cc(OC4CCOCC4)c([N+](=O)[O-])cc3Cl)ccc2N1 has a remaining binding of 81% (CDK4; cell-free assay, competition with immobilised ligand; 1 µM).
The remaining binding of CCN1CCN(Cc2ccc(C(=O)Nc3ccc(C)c(Oc4ccc5c(c4)CC(=O)N5)c3)cc2C(F)(F)F)CC1 is reported as 100% (CDK4 with cyclin D3; binding, competition with immobilised ligand; 1 µM).
The remaining binding of O=C(c1ccc(Nc2ncc(Cl)c(-c3cc4ccccc4s3)n2)cc1)N1CCC(N2CCCC2)CC1 is reported as 0.8% (CDK4 with cyclin D3; binding, competition with immobilised ligand; 1 µM).
c1cncc(-c2cccc(Nc3nccc(NC4CCCCC4)n3)c2)c1 has a remaining binding of 86% (CDK4 with cyclin D3; binding, competition with immobilised ligand; 10 µM).
The remaining binding of O=C(NCCCN1CCOCC1)c1ccc(Nc2nccc(-c3cc4ccccc4s3)n2)cc1 is reported as 55% (CDK4; binding, competition with immobilised ligand; 1 µM).
With COc1cnc(Nc2cccc(S(N)(=O)=O)c2)nc1N1CCN(c2ccccc2)C(=O)C1 the remaining binding was 99% (CDK4; binding, competition with immobilised ligand; 1 µM).
C[C@@H]1CCN(c2nccc(-c3cnn4ncccc34)n2)C1 gave a remaining binding of 88% (CDK4 with cyclin D1; binding; 1 µM).
With O=C(c1ccc(Nc2nccc(-c3cc4ccccc4s3)n2)cc1)N1CCC(N2CCCC2)CC1 the remaining binding was 18% (CDK4 with cyclin D3; binding, competition with immobilised ligand; 1 µM).
For CN(c1nccc(-c2cnn3ncccc23)n1)C1CC1, the remaining binding was 100% (CDK4 with cyclin D3; binding; 1 µM).
With O=C(Nc1c[nH]nc1C(=O)NC1CCNCC1)c1cc(F)cc(F)c1 the remaining binding was 66% (CDK4 with cyclin D1; binding, competition with immobilised ligand; 1 µM).
FC(F)(F)Oc1cccc(-c2cnc3ccc(-c4ccncc4)nn23)c1 has a remaining binding of 57% (CDK4 with cyclin D3; cell-free assay, competition with immobilised ligand; 5 µM).
The remaining binding of c1cnn2ncc(-c3ccnc(N4CCC45COC5)n3)c2c1 is reported as 81% (CDK4 with cyclin D1; binding; 1 µM).
O=C(O)c1cc(-c2ccc(C3CCNCC3)cc2)c2ccc(-c3ccc(C(F)(F)F)cc3)cc2c1 has a remaining binding of 100% (CDK4 with cyclin D3; cell-free assay, competition with immobilised ligand; 1 µM).
The remaining binding of CN(C)c1ncc(F)c(-c2cnn3ncccc23)n1 is reported as 91% (CDK4 with cyclin D3; binding; 1 µM).
With CC(C)(O)c1cncc(-c2nc3ccc(F)cc3n2C2CC2)c1 the remaining binding was 100% (CDK4 with cyclin D1; cell-free assay, competition with immobilised ligand; 1 µM).
CN(C)c1nccc(-c2cnn3ncccc23)n1 has a remaining binding of 100% (CDK4 with cyclin D3; binding; 1 µM).
The remaining binding of CN(C)CC#Cc1ccc(OCCCc2sc(N3CCc4cccc(C(=O)Nc5nc6ccccc6s5)c4C3)nc2C(=O)O)c(F)c1 is reported as 100% (CDK4; cell-free assay, competition with immobilised ligand; 1 µM).
With N[C@@H]1CCN(c2nccc(-c3cnn4ncccc34)n2)C1 the remaining binding was 100% (CDK4 with cyclin D1; binding; 1 µM).
CNC(=O)[C@@H]1CC[C@@H](n2c(-c3ccc4cnccc4c3)nc3ccc(C(=O)NCc4cccc(C(N)=O)c4)cc32)C1 gave a remaining binding of 100% (CDK4; binding, competition with immobilised ligand; 1 µM).
